Laboratory results reported in ChEMBL document CHEMBL4130613, “Identification and Proposed Relative and Absolute Configurations of Niphimycins C-E from the Marine-Derived Streptomyces sp. IMB7-145 by Genomic Analysis” (J Nat Prod, 2018).
In brackets after ≈: the same amount, converted by molar mass. Activity calls are given as the source filed them. No cut-off for these calls is given here.

Key:
[1] = system: Klebsiella pneumoniae; assay: Antibacterial activity against NDM-1 positive Klebsiella pneumoniae ATCC BAA-2146 after 18 hrs by agar dilution method; type: functional; conditions: ATCC BAA-2146, 18 h
[2] = system: Providencia rettgeri; assay: Antibacterial activity against Providencia rettgeri ATCC 31052 after 18 hrs by agar dilution method; type: functional; conditions: ATCC 31052, 18 h
[3] = system: Klebsiella pneumoniae; assay: Antibacterial activity against extended-spectrum beta-lactamase-positive Klebsiella pneumoniae 12-8 after 18 hrs by agar dilution method; type: functional; conditions: 12-8, 18 h
[4] = system: Staphylococcus epidermidis; assay: Antibacterial activity against methicillin-resistant Staphylococcus epidermidis 12-8 after 18 hrs by agar dilution method; type: functional; conditions: for MIC: 12-8, 18 h
[5] = system: HeLa; assay: Cytotoxicity against human HeLa cells after 48 hrs by SRB assay; type: functional, cell-based
Outline: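 HeLa human cervical carcinoma cells obtained from ATCC. Cytotoxicity was read by sulforhodamine B staining following an earlier published protocol, with doxorubicin hydrochloride as positive control. Values are reported as IC50.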

[6] = system: Stenotrophomonas maltophilia; assay: Antibacterial activity against Stenotrophomonas maltophilia ATCC 13636 after 18 hrs by agar dilution method; type: functional; conditions: ATCC 13636, 18 h
[7] = system: Serratia marcescens; assay: Antibacterial activity against Serratia marcescens ATCC 21074 after 18 hrs by agar dilution method; type: functional; conditions: ATCC 21074, 18 h
[8] = system: Proteus vulgaris; assay: Antibacterial activity against Proteus vulgaris ATCC 29905 after 18 hrs by agar dilution method; type: functional; conditions: ATCC 29905, 18 h
[9] = system: Staphylococcus aureus; assay: Antibacterial activity against methicillin-resistant Staphylococcus aureus 12-33 after 18 hrs by agar dilution method; type: functional; conditions: for MIC: 12-33, 18 h
[10] = system: Enterococcus faecalis; assay: Antibacterial activity against vancomycin-resistant Enterococcus faecalis 09-9 after 18 hrs by agar dilution method; type: functional; conditions: for MIC: 09-9, 18 h
[11] = system: Acinetobacter calcoaceticus; assay: Antibacterial activity against Acinetobacter calcoaceticus ATCC 19606 after 18 hrs by agar dilution method; type: functional; conditions: ATCC 19606, 18 h
[12] = system: Pseudomonas aeruginosa; assay: Antibacterial activity against Pseudomonas aeruginosa 12-16 after 18 hrs by agar dilution method; type: functional; conditions: 12-16, 18 h
[13] = system: Mycobacterium tuberculosis; assay: Antibacterial activity against Mycobacterium tuberculosis isolate FJ05349 […] by agar dilution method; type: functional
[14] = system: Citrobacter freundii; assay: Antibacterial activity against Citrobacter freundii ATCC 43864 after 18 hrs by agar dilution method; type: functional; conditions: ATCC 43864, 18 h
[15] = system: Staphylococcus aureus; assay: Antibacterial activity against methicillin-resistant Staphylococcus aureus ATCC 33591 after 18 hrs by agar dilution method; type: functional; conditions: for MIC: ATCC 33591, 18 h
[16] = system: Escherichia coli; assay: Antibacterial activity against extended-spectrum beta-lactamase-positive Escherichia coli 12-15 after 18 hrs by agar dilution method; type: functional; conditions: 12-15, 18 h
[17] = system: Klebsiella pneumoniae; assay: Antibacterial activity against extended-spectrum beta-lactamase-positive Klebsiella pneumoniae ATCC 700603 after 18 hrs by agar dilution method; type: functional; conditions: Klebsiella pneumoniae, 700603, 18 h
[18] = system: Mycobacterium tuberculosis; assay: Antibacterial activity against Mycobacterium tuberculosis isolate FJ05060 […] by agar dilution method; type: functional
[19] = system: Pseudomonas aeruginosa; assay: Antibacterial activity against Pseudomonas aeruginosa PAO1 after 18 hrs by agar dilution method; type: functional; conditions: PAO1, 18 h
[20] = system: Pseudomonas aeruginosa; assay: Antibacterial activity against Pseudomonas aeruginosa ATCC 27853 after 18 hrs by agar dilution method; type: functional; conditions: ATCC 27853, 18 h
[21] = system: Enterococcus faecium; assay: Antibacterial activity against vancomycin-resistant Enterococcus faecium ATCC 700221 after 18 hrs by agar dilution method; type: functional; conditions: for MIC: ATCC 700221, 18 h
[22] = system: Escherichia coli; assay: Antibacterial activity against extended-spectrum beta-lactamase-negative Escherichia coli 12-14 after 18 hrs by agar dilution method; type: functional; conditions: 12-14, 18 h
[23] = system: Morganella morganii; assay: Antibacterial activity against Morganella morganii ATCC 25830 after 18 hrs by agar dilution method; type: functional; conditions: ATCC 25830, 18 h
[24] = system: Candida albicans; assay: Antifungal activity against Candida albicans ATCC 10231 after 18 hrs by agar dilution method; type: functional; conditions: ATCC 10231, 18 h
[25] = system: Escherichia coli; assay: Antibacterial activity against extended-spectrum beta-lactamase-negative Escherichia coli ATCC 25922 after 18 hrs by agar dilution method; type: functional; conditions: ATCC 25922, 18 h
[26] = system: Enterococcus faecium; assay: Antibacterial activity against vancomycin-resistant Enterococcus faecium 12-1 after 18 hrs by agar dilution method; type: functional; conditions: for MIC: 12-1, 18 h
[27] = system: Klebsiella pneumoniae; assay: Antibacterial activity against extended-spectrum beta-lactamase-negative Klebsiella pneumoniae 7 after 18 hrs by agar dilution method; type: functional; conditions: Klebsiella pneumoniae, 7, 18 h
[28] = system: Proteus mirabilis; assay: Antibacterial activity against Proteus mirabilis 12-6 after 18 hrs by agar dilution method; type: functional; conditions: 12-6, 18 h
[29] = system: Enterobacter cloacae; assay: Antibacterial activity against Enterobacter cloacae ATCC 43560 after 18 hrs by agar dilution method; type: functional; conditions: ATCC 43560, 18 h
[30] = system: Klebsiella pneumoniae; assay: Antibacterial activity against extended-spectrum beta-lactamase-negative Klebsiella pneumoniae 12-4 after 18 hrs by agar dilution method; type: functional; conditions: 12-4, 18 h
[31] = system: Mycobacterium tuberculosis; assay: Antibacterial activity against Mycobacterium tuberculosis H37Rv […] by agar dilution method; type: functional
[32] = system: Enterococcus faecalis; assay: Antibacterial activity against vancomycin-resistant Enterococcus faecalis ATCC 51299 after 18 hrs by agar dilution method; type: functional; conditions: for MIC: ATCC 51299, 18 h
[33] = system: Escherichia coli; assay: Antibacterial activity against extended-spectrum beta-lactamase-negative Escherichia coli 1515 after 18 hrs by agar dilution method; type: functional; conditions: Escherichia coli, 1515, 18 h
[34] = system: Klebsiella aerogenes; assay: Antibacterial activity against Enterobacter aerogenes ATCC 13048 after 18 hrs by agar dilution method; type: functional; conditions: ATCC 13048, 18 h

Row | Compound | MIC [1] [µg/mL] | MIC [2] [µg/mL] | MIC [3] [µg/mL] | IC50 [5] [µM] | MIC [6] [µg/mL] | MIC [7] [µg/mL] | MIC [8] [µg/mL] | MIC [11] [µg/mL] | MIC [12] [µg/mL] | MIC [14] [µg/mL] | MIC [16] [µg/mL] | MIC [17] [µg/mL] | MIC [19] [µg/mL] | MIC [20] [µg/mL] | MIC [22] [µg/mL] | MIC [23] [µg/mL] | MIC [24] [µg/mL] | MIC [25] [µg/mL] | MIC [27] [µg/mL] | MIC [28] [µg/mL] | further results
1 | CNC(=N)NCCC/C=C/CCC[C@H](C)C[C@H](C)[C@H]1OC(=O)[C@H](C)[C@H](O)/C=C/[C@H](C)[C@H](O)C[C@H](O)[C@H](C)[C@@H](O)CC[C@H](C)[C@H](O)C[C@]2(O)O[C@H](C[C@@H](O)C[C@H](OC(=O)CC(=O)O)C[C@@H](O)[C@H](C)[C@H](O)/C=C/C=C/[C@@H]1C)C[C@H](O)[C@H]2O | > 64 | > 64 | > 64 | 3 to 9 | > 64 | > 64 | > 64 | > 64 | > 64 | > 64 | > 64 | > 64 | > 64 | > 64 | > 64 | > 64 | 8 to 32 (≈ 7 to 28 µM) | > 64 | > 64 | > 64 | MIC [4]: 4 to 32 µg/mL (≈ 3.5 to 28 µM); MIC [9]: 4 to 32 µg/mL (≈ 3.5 to 28 µM); MIC [10]: 64 µg/mL (≈ 56 µM); MIC [13]: 4 to 16 µg/mL (≈ 3.5 to 14 µM); MIC [15]: 4 to 32 µg/mL (≈ 3.5 to 28 µM); MIC [18]: 4 to 16 µg/mL (≈ 3.5 to 14 µM); MIC [21]: 64 µg/mL (≈ 56 µM); MIC [26]: 64 µg/mL (≈ 56 µM); MIC [29]: > 64 µg/mL; MIC [30]: > 64 µg/mL; MIC [31]: 4 µg/mL (≈ 3.5 µM); MIC [32]: 64 µg/mL (≈ 56 µM); MIC [33]: > 64 µg/mL; MIC [34]: > 64 µg/mL
2 | CNC(=N)NCCC/C=C/CCC[C@H](C)C[C@H](C)[C@H]1OC(=O)[C@H](C)[C@H](O)/C=C/[C@H](C)[C@H](O)C[C@H](O)[C@H](C)[C@@H](O)CC[C@H](C)[C@H](O)C[C@]2(O)O[C@H](C[C@@H](OC(=O)CC(=O)O)C[C@H](O)C[C@@H](O)[C@H](C)[C@H](O)/C=C/C=C/[C@@H]1C)C[C@H](OC(=O)CC(=O)O)[C@H]2O | > 64 | > 64 | > 64 | 3 to 9 | > 64 | > 64 | > 64 | > 64 | > 64 | > 64 | > 64 | > 64 | > 64 | > 64 | > 64 | > 64 | 8 to 32 (≈ 6.51 to 26 µM) | > 64 | > 64 | > 64 | Activity [4]: Active; Activity [9]: Active; Activity [10]: Active; Activity [15]: Active; Activity [21]: Active; Activity [26]: Active; MIC [29]: > 64 µg/mL; MIC [30]: > 64 µg/mL; Activity [32]: Active; MIC [33]: > 64 µg/mL; MIC [34]: > 64 µg/mL
3 | CNC(=N)NCCC/C=C/CCC[C@H](C)C[C@H](C)[C@H]1OC(=O)[C@H](C)[C@H](O)/C=C/[C@H](C)[C@H](O)C[C@H](O)[C@H](C)[C@@H](O)CC[C@H](C)[C@H](O)C[C@]2(O)O[C@H](C[C@@H](OC(=O)CC(=O)O)C[C@H](O)C[C@@H](O)[C@H](C)[C@H](O)/C=C/C=C/[C@@H]1C)C[C@H](O)[C@H]2O | > 64 | > 64 | > 64 | 3 to 9 | > 64 | > 64 | > 64 | > 64 | > 64 | > 64 | > 64 | > 64 | > 64 | > 64 | > 64 | > 64 | 8 to 32 (≈ 7 to 28 µM) | > 64 | > 64 | > 64 | MIC [4]: 4 to 32 µg/mL (≈ 3.5 to 28 µM); MIC [9]: 4 to 32 µg/mL (≈ 3.5 to 28 µM); MIC [10]: 64 µg/mL (≈ 56 µM); MIC [13]: 4 to 16 µg/mL (≈ 3.5 to 14 µM); MIC [15]: 4 to 32 µg/mL (≈ 3.5 to 28 µM); MIC [18]: 4 to 16 µg/mL (≈ 3.5 to 14 µM); MIC [21]: 64 µg/mL (≈ 56 µM); MIC [26]: 64 µg/mL (≈ 56 µM); MIC [29]: > 64 µg/mL; MIC [30]: > 64 µg/mL; MIC [31]: 4 µg/mL (≈ 3.5 µM); MIC [32]: 64 µg/mL (≈ 56 µM); MIC [33]: > 64 µg/mL; MIC [34]: > 64 µg/mL
4 | CNC(=N)NCCC/C=C/CCC[C@H](C)C[C@H](C)[C@H]1OC(=O)[C@H](C)[C@H](O)/C=C/[C@H](C)[C@H](O)C[C@H](O)[C@H](C)[C@@H](O)CC[C@H](C)[C@H](O)C[C@]2(OC)O[C@H](C[C@@H](OC(=O)CC(=O)O)C[C@H](O)C[C@@H](O)[C@H](C)[C@H](O)/C=C/C=C/[C@@H]1C)C[C@H](O)[C@H]2O | > 64 | > 64 | > 64 | 3 to 9 | > 64 | > 64 | > 64 | > 64 | > 64 | > 64 | > 64 | > 64 | > 64 | > 64 | > 64 | > 64 | 8 to 32 (≈ 6.92 to 27.7 µM) | > 64 | > 64 | > 64 | Activity [4]: Active; Activity [9]: Active; Activity [10]: Active; Activity [15]: Active; Activity [21]: Active; Activity [26]: Active; MIC [29]: > 64 µg/mL; MIC [30]: > 64 µg/mL; Activity [32]: Active; MIC [33]: > 64 µg/mL; MIC [34]: > 64 µg/mL
